Test results as given in ChEMBL document CHEMBL1149862, “Guaiane sesquiterpene lactones and amino acid-sesquiterpene lactone conjugates from the aerial parts of Saussurea pulchella” (2008).

Tests used:
Format in all cases: functional
Conditions in all cases: read-out: ED50 (the source's name)
HCT-15 = experiment: Cytotoxicity against human HCT15 cells by SRB assay
In short: (§1)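 Sulforhodamine B (SRB) bioassay on cultured human cancer lines: A549 (non-small cell lung carcinoma), SK-OV-3 (ovary malignant ascites), SK-MEL-2 (skin melanoma) and HCT (colon adenocarcinoma). Cytotoxicity is reported as ED₅₀ in µM.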

A549 = experiment: Cytotoxicity against human A549 cells by SRB assay; in short: as §1
SK-OV-3 = experiment: Cytotoxicity against human SKOV3 cells by SRB assay; in short: as §1
SK-MEL-2 = experiment: Cytotoxicity against human SK-MEL-2 cells by SRB assay; in short: as §1

SMILES	EC50 (HCT-15) [µM]	EC50 (A549) [µM]	EC50 (SK-OV-3) [µM]	EC50 (SK-MEL-2) [µM]
C=C1[C@@H]2[C@H]3OC(=O)[C@H](C)[C@@H]3[C@@H](O)CC(=C)[C@@H]2C[C@@H]1O	> 30	> 30	> 30	> 30
C=C1C(=O)O[C@@H]2[C@H]3C(=C)[C@@H](O)C[C@H]3C(=C)C[C@H](OC(=O)CC(C)(C)O)[C@@H]12	14.2	> 30	12.4	6.78
COc1cccc2c1C(=O)c1c(O)c3c(c(O)c1C2=O)C[C@@](O)(C(=O)CO)C[C@@H]3O[C@H]1C[C@H](N)[C@H](O)[C@H](C)O1 [DOXORUBICIN]	0.164	0.007	0.056	0.117
C=C(CO)C(=O)O[C@H]1CC(=C)[C@@H]2C[C@H](O)C(=C)[C@@H]2[C@H]2OC(=O)C(=C)[C@@H]21 [CYNAROPICRIN]	12.1	24.5	7.42	4.07
C=C1[C@@H]2[C@H]3OC(=O)[C@@H](CN[C@@H](Cc4ccccc4)C(=O)O)[C@@H]3[C@@H](O)CC(=C)[C@@H]2C[C@@H]1O [PULCHELLAMINES D]	> 30	> 30	> 30	> 30
C=C1C(=O)O[C@@H]2[C@H]3C(=C)[C@@H](O)C[C@H]3C(=C)C[C@H](O)[C@@H]12 [DESACYLCYNAROPICRIN]	11.3	25.7	11.3	9.74
C=C1C(=O)O[C@@H]2[C@H]3C(=C)[C@H](O)C[C@H]3C(=C)C[C@H](OC(=O)C(C)(O)CO)[C@@H]12 (stereo not given in full)	28.8	> 30	18	10.5
C=C1[C@@H]2[C@H]3OC(=O)[C@H](C)[C@@H]3[C@@H](OC(=O)C(C)(O)CO)CC(=C)[C@@H]2C[C@@H]1O (stereo not given in full)	> 30	> 30	> 30	> 30
C=C1[C@@H]2[C@H]3OC(=O)[C@H](C)[C@@H]3[C@@H](O[C@@H]3O[C@H](CO)[C@@H](O)[C@H](O)[C@H]3O)CC(=C)[C@@H]2C[C@@H]1O	> 30	> 30	> 30	> 30
C=C1[C@@H]2[C@H]3OC(=O)[C@@H](CNCCCC(=O)O)[C@@H]3[C@@H](O)CC(=C)[C@@H]2C[C@@H]1O [PULCHELLAMINE B]	> 30	> 30	> 30	> 30
C=C1[C@@H]2[C@H]3OC(=O)[C@@H](CN[C@@H](CC(N)=O)C(=O)O)[C@@H]3[C@@H](O)CC(=C)[C@@H]2C[C@@H]1O [PULCHELLAMINE A]	> 30	> 30	> 30	> 30
C=C1[C@@H]2[C@H]3OC(=O)[C@@H](CN[C@@H](Cc4c[nH]c5ccccc45)C(=O)O)[C@@H]3[C@@H](O)CC(=C)[C@@H]2C[C@@H]1O [PULCHELLAMINE F]	> 30	> 30	24.2	18.6
C=C1[C@@H]2[C@H]3OC(=O)[C@@H](CN4CCC[C@H]4C(=O)O)[C@@H]3[C@@H](OC(=O)C(C)(O)CO)CC(=C)[C@@H]2C[C@@H]1O (stereo not given in full) [PULCHELLAMINE C]	18.3	27.6	11.8	5.73
C=C1[C@@H]2[C@H]3OC(=O)[C@@H](CN[C@H](C(=O)O)[C@H](C)CC)[C@@H]3[C@@H](O)CC(=C)[C@@H]2C[C@@H]1O [PULCHELLAMINE G]	> 30	> 30	> 30	> 30
C=C1[C@@H]2[C@H]3OC(=O)[C@@H](CN[C@H](C(=O)O)C(C)C)[C@@H]3[C@@H](O)CC(=C)[C@@H]2C[C@@H]1O [PULCHELLAMINE E]	> 30	> 30	> 30	> 30
